Columns and labels:
[1] = Selectivity index, ratio of CC50 for african green monkey Vero cells to EC50 for Tacaribe virus TRVL11573; type: toxicity, cell-based; details: read-out: Ratio CC50/EC50
[2] = Selectivity index, ratio of CC50 for african green monkey Vero cells to EC50 for Junin virus Candid-1; type: toxicity, cell-based; details: read-out: Ratio CC50/EC50
[3] = Cytotoxicity against african green monkey Vero 76 cells assessed as cell viability after 3 to 5 days; type: cell-based; details: chlorocebus sabaeus
[4] = Selectivity index, ratio of CC50 for african green monkey Vero 76 cells to EC50 for La Crosse virus; type: toxicity, cell-based; details: read-out: Ratio CC50/EC50
[5] = Cytotoxicity against african green monkey Vero cells after 7 to 8 days by neutral-red dye uptake assay; type: cell-based; details: chlorocebus sabaeus
Procedure, shortened: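 Subconfluent (50-70%) Vero cells received half-log drug dilutions without virus and were held at 37°C, 5% CO2 for 7-8 days. Cells were stained with 0.034% neutral red for 2 h, and the dye was extracted 30 min in ethanol with Sorenson's citrate buffer. Absorbance was read at 540 nm as % of untreated controls. CC50 was derived by regression.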

Mus musculus [6] = assay: % Compound cleared in virus-infected po dosed mouse after 6 hrs; type: ADME, organism-based; details: in vivo
[7] = Selectivity index, ratio of CC50 for african green monkey Vero 76 cells to EC50 for Rift Valley fever virus MP-12; type: toxicity, cell-based; details: read-out: Ratio CC50/EC50
Mus musculus [8] = organism: Mus musculus; details: in vivo, po
[9] = Selectivity index, ratio of CC50 for african green monkey Vero cells to EC50 for Pichinde virus An 4763; type: toxicity, cell-based; details: read-out: Ratio CC50/EC50
[10] = Metabolic stability in po dosed mouse assessed as drug remaining after 6 hrs; type: ADME, organism-based; details: in vivo, read-out: Stability
[11] = Selectivity index, ratio of CC50 for african green monkey Vero 76 cells to EC50 for Sandfly fever Naples virus; type: toxicity, cell-based; details: read-out: Ratio CC50/EC50
Syrian golden hamster = details: in vivo, po, 72 h
[12] = Selectivity index, ratio of CC50 for african green monkey Vero 76 cells to EC50 for Punta Toro virus Adames; type: toxicity, cell-based; details: read-out: Ratio CC50/EC50

NC(=O)c1nc(F)c[nH]c1=O [FAVIPIRAVIR]
selectivity ratio [1]: 227
selectivity ratio [2]: 239
CC50 [3]: > 6260 µM
selectivity ratio [4]: > 199
CC50 [5]: 1110 µM
%Cleared (Mus musculus [6]): > 90%
selectivity ratio [7]: > 196
LD50 (Mus musculus [8]): 707 mg/kg/day
selectivity ratio [9]: 186
remaining at 6 h [10]: 10%
selectivity ratio [11]: > 55
LD50 (Syrian golden hamster): 1500 mg/kg/day
selectivity ratio [12]: > 33

From ChEMBL document CHEMBL1154414, “In vitro and in vivo activities of T-705 against arenavirus and bunyavirus infections” (Antimicrob Agents Chemother, 2007)
